The first assay has as its target T1, Polyunsaturated fatty acid 5-lipoxygenase (Homo sapiens) (UniProt P09917).
T1 sequence (whole entry): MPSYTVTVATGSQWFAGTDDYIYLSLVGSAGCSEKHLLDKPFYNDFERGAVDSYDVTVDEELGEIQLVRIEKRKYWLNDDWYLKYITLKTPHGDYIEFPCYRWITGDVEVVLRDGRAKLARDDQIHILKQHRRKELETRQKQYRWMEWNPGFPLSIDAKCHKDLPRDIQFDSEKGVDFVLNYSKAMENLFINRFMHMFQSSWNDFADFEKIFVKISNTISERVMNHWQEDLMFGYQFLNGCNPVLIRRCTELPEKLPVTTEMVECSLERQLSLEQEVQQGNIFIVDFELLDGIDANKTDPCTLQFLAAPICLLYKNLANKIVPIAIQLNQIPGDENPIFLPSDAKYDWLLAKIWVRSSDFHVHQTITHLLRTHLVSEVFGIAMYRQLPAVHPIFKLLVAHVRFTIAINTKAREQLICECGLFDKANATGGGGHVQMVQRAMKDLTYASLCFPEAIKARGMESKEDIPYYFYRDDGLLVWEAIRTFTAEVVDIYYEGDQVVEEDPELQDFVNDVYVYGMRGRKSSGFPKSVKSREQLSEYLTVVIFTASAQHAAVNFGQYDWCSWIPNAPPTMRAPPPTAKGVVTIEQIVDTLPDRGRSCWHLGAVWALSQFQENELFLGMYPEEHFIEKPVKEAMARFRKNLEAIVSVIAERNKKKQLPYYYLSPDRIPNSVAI
Kind of assay: Inhibition of 5-Lipoxygenase in arachidonic acid-stimulated human neutrophils assessed as residual activity at 10 uM after 15 mins by HPLC analysis in presence of A23187. Summed up: (§1)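 Human neutrophils, 5 × 10^6/mL in PBS/glucose/1 mM CaCl2, preincubated 15 min at RT, then 2.5 µM A23187 plus 20 µM AA for 10 min at 37 °C. Methanol stop, PGB1 internal standard, HPLC of LTB4, its all-trans isomers and 5-H(p)ETE. Residual % versus 0.3% DMSO vehicle, mean ± SEM, n = 3–5. IC50 by linear interpolation from 4–5 concentrations.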
Take `O=C(CCc1cc(-c2ccc(F)cc2)n(-c2ccc(Cl)nn2)n1)Oc1ccc(-n2ccnc2)cc1`: the Activity is 111%.
As to `O=C(CCc1cc(-c2ccc(C(F)(F)F)cc2)n(-c2ccc(Cl)nn2)n1)N1CCN(C(=O)c2ccco2)CC1`, the Activity was found to be 81.8%.
Same read-out and setting: with `O=C(CCc1cc(-c2ccc(C(F)(F)F)cc2)n(-c2ccc(Cl)nn2)n1)Oc1ccc(C2CCCC2)cc1` the figure was 77.2%.
In the case of `CC(C)(C)c1ccc(OC(=O)CCc2cc(-c3ccc(F)cc3)n(-c3ccc(Cl)nn3)n2)cc1`, the Activity stood at 67.3%.
Same read-out and setting: with `CC(C)(C)c1ccc(CN2CCN(C(=O)CCc3cc(-c4ccc(C(F)(F)F)cc4)n(-c4ccc5ccccc5n4)n3)CC2)cc1` the figure was 44.5%; with `CCCCCCCOc1ccc(OC(=O)CCc2cc(-c3ccc(F)cc3)n(-c3ccc(Cl)nn3)n2)cc1`, 90.1%.
As to `COc1ccc(NC(=O)CCc2cc(-c3ccc(F)cc3)n(-c3ccc(Cl)nn3)n2)cc1`, the Activity came to 88.3%.
In the case of `CCS(=O)(=O)N1CCN(C(=O)CCc2cc(-c3ccc(C)cc3)n(-c3ccc(Cl)nn3)n2)CC1`, the Activity was 96.3%.
`O=C(CCc1cc(-c2ccc(C(F)(F)F)cc2)n(-c2ccc(Cl)nn2)n1)Oc1ccc(-n2cccc2)cc1`: the Activity came out at 94.1%.
Still for that read-out and setting: for `Cc1ccc(-c2cc(CCC(=O)N3CCN(CC4CCCO4)CC3)nn2-c2ccc(Cl)nn2)cc1` (stereo unspecified) the value was 86%; for `COc1ccc(-n2nc(CCC(=O)N3CCN(Cc4ccc(C(C)(C)C)cc4)CC3)cc2-c2ccc(C)cc2)nn1`, 27.1%.
In the case of `COc1ccc(-n2nc(CCC(=O)N3CCN(Cc4ccc(C(C)(C)C)cc4)CC3)cc2-c2ccc(C(F)(F)F)cc2)nn1`, the Activity is 36.2%.
Take `CC(C)(C)c1ccc(CN2CCN(C(=O)CCc3cc(-c4ccc(C(F)(F)F)cc4)n(-c4ccc(Cl)nn4)n3)CC2)cc1`: the Activity was determined as 17.4%.
Regarding `Cc1ccc(-c2cc(CCC(=O)Oc3ccc(OC(F)(F)F)cc3)nn2-c2ccc(Cl)nn2)cc1`, the Activity worked out at 70.5%.
Still for that read-out and setting: with `COc1ccc(-n2nc(CCC(=O)N3CCN(Cc4ccc(C(C)(C)C)cc4)CC3)cc2-c2ccc(F)cc2)nn1` the figure was 50.1%.
Same read-out and setting: for `CC(C)(C)c1ccc(CN2CCN(C(=O)CCc3cc(-c4ccc(F)cc4)n(-c4ccccc4)n3)CC2)cc1` the value was 3.7%; for `Cc1ccc(-c2cc(CCC(=O)Oc3ccc(Oc4ccc(C(F)(F)F)cc4)cc3)nn2-c2ccc(Cl)nn2)cc1`, 86.5%.
For the molecule `CC(C)(C)c1ccc(CN2CCN(C(=O)CCc3cc(-c4ccc(C(F)(F)F)cc4)n(-c4ccc(Cl)cc4)n3)CC2)cc1`, the Activity was found to be 43.9%.
Take `CC(C)(C)c1ccc(CN2CCN(C(=O)CCc3cc(-c4ccc(C(F)(F)F)cc4)n(-c4ccccc4)n3)CC2)cc1`: the Activity came to 12.7%.
With `Cc1ccc(-c2cc(CCC(=O)N3CCN(Cc4ccc(C(C)(C)C)cc4)CC3)nn2-c2ccc(Cl)nn2)cc1`, the Activity was 14.6%.
On to `CC(C)(C)c1ccc(CN2CCN(C(=O)CCc3cc(-c4ccc(F)cc4)n(-c4ccc(Cl)cc4)n3)CC2)cc1`, for which the Activity is 13.2%.
On to `O=C(CCc1cc(-c2ccc(F)cc2)n(-c2ccc(Cl)nn2)n1)Oc1ccc(-c2ccsc2)cc1`, for which the Activity was found to be 90.8%.
In the case of `Cc1ccc(-c2cc(CCC(=O)N3CCN(Cc4ccc(C(C)(C)C)cc4)CC3)nn2-c2ccc(Cl)cc2)cc1`, the Activity was determined as 27.7%.
For `O=C(CCc1cc(-c2ccc(F)cc2)n(-c2ccc(Cl)nn2)n1)N1CCN(C(=O)C2CCCO2)CC1` (stereo unspecified), the Activity turned out to be 95%.
As to `Cc1ccc(-c2cc(CCC(=O)Nc3ccc(N4CCOCC4)nc3)nn2-c2ccc(Cl)nn2)cc1`, the Activity turned out to be 106%.
The same measure, in the same setting: with `CC(C)(C)c1ccc(CN2CCN(C(=O)CCc3cc(-c4ccc(F)cc4)n(-c4ccc5ccccc5n4)n3)CC2)cc1` the figure was 10.4%.
On to `NC(=O)C1CCN(C(=O)CCc2cc(-c3ccc(C(F)(F)F)cc3)n(-c3ccc(Cl)nn3)n2)CC1`, for which the Activity amounted to 104%.

The target in the next assay is T2, Polyunsaturated fatty acid 5-lipoxygenase (Homo sapiens, UniProt P09917).
T2 sequence (P09917 whole entry): T1 sequence (whole entry)
The assay can be described thus: Inhibition of 5-Lipoxygenase in arachidonic acid-stimulated human neutrophils after 15 mins by HPLC analysis in presence of A23187. Summed up: as §1
Usually IC50 stands for the point on the concentration scale where inhibition reaches its midpoint. On to `CC(C)(C)c1ccc(CN2CCN(C(=O)CCc3cc(-c4ccc(C(F)(F)F)cc4)n(-c4ccc5ccccc5n4)n3)CC2)cc1`, for which the concentration for half-maximal inhibition (IC50) turned out to be 3000 nM.
Still for that read-out and setting: with `COc1ccc(-n2nc(CCC(=O)N3CCN(Cc4ccc(C(C)(C)C)cc4)CC3)cc2-c2ccc(C)cc2)nn1` the figure was 3300 nM; with `COc1ccc(-n2nc(CCC(=O)N3CCN(Cc4ccc(C(C)(C)C)cc4)CC3)cc2-c2ccc(C(F)(F)F)cc2)nn1`, 8000 nM; with `CC(C)(C)c1ccc(CN2CCN(C(=O)CCc3cc(-c4ccc(C(F)(F)F)cc4)n(-c4ccc(Cl)nn4)n3)CC2)cc1`, 2900 nM.
As for `COc1ccc(-n2nc(CCC(=O)N3CCN(Cc4ccc(C(C)(C)C)cc4)CC3)cc2-c2ccc(F)cc2)nn1`, the IC50 was over 10000 nM.
Consider `CC(C)(C)c1ccc(CN2CCN(C(=O)CCc3cc(-c4ccc(F)cc4)n(-c4ccccc4)n3)CC2)cc1`, for which the 50% inhibitory concentration (IC50) turned out to be 2500 nM.
Regarding `CC(C)(C)c1ccc(CN2CCN(C(=O)CCc3cc(-c4ccc(C(F)(F)F)cc4)n(-c4ccc(Cl)cc4)n3)CC2)cc1`, the IC50 was 8000 nM.
In the case of `CC(C)(C)c1ccc(CN2CCN(C(=O)CCc3cc(-c4ccc(C(F)(F)F)cc4)n(-c4ccccc4)n3)CC2)cc1`, the IC50 amounted to 2900 nM.
For `Cc1ccc(-c2cc(CCC(=O)N3CCN(Cc4ccc(C(C)(C)C)cc4)CC3)nn2-c2ccc(Cl)nn2)cc1`, the IC50 came to 2800 nM.
Same read-out and setting: with `CC(C)(C)c1ccc(CN2CCN(C(=O)CCc3cc(-c4ccc(F)cc4)n(-c4ccc(Cl)cc4)n3)CC2)cc1` the figure was 2600 nM; with `Cc1ccc(-c2cc(CCC(=O)N3CCN(Cc4ccc(C(C)(C)C)cc4)CC3)nn2-c2ccc(Cl)cc2)cc1`, 2900 nM.
Still for that read-out and setting: with `CC(C)(C)c1ccc(CN2CCN(C(=O)CCc3cc(-c4ccc(F)cc4)n(-c4ccc5ccccc5n4)n3)CC2)cc1` the figure was 2800 nM.

The target in the next assay is T1, Polyunsaturated fatty acid 5-lipoxygenase (Homo sapiens). Kind of assay: Inhibition of recombinant human 5-Lipoxygenase expressed in Escherichia coli lysate assessed as residual activity at 10 uM after 10 mins by HPLC analysis. Summed up: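 Human 5-LO expressed at 30 °C in E. coli MV1190 (pT3-5LO); lysate 40,000 g supernatant in PBS pH 7.4 with 1 mM EDTA. Preincubated with compound 10 min at 4 °C, warmed 30 s at 37 °C. Started with 2 mM CaCl2 plus 20 µM AA, 10 min at 37 °C. Methanol stop, HPLC. Residual % versus 0.3% DMSO vehicle, n = 3–5.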
On to `O=C(CCc1cc(-c2ccc(F)cc2)n(-c2ccc(Cl)nn2)n1)Oc1ccc(-n2ccnc2)cc1`, for which the Activity was determined as 71.7%.
For `O=C(CCc1cc(-c2ccc(C(F)(F)F)cc2)n(-c2ccc(Cl)nn2)n1)N1CCN(C(=O)c2ccco2)CC1`, the Activity amounted to 126%.
As to `O=C(CCc1cc(-c2ccc(C(F)(F)F)cc2)n(-c2ccc(Cl)nn2)n1)Oc1ccc(C2CCCC2)cc1`, the Activity came to 92%.
With `CC(C)(C)c1ccc(OC(=O)CCc2cc(-c3ccc(F)cc3)n(-c3ccc(Cl)nn3)n2)cc1`, the Activity came out at 92.7%.
In the case of `CC(C)(C)c1ccc(CN2CCN(C(=O)CCc3cc(-c4ccc(C(F)(F)F)cc4)n(-c4ccc5ccccc5n4)n3)CC2)cc1`, the Activity was determined as 87.3%.
On to `CCCCCCCOc1ccc(OC(=O)CCc2cc(-c3ccc(F)cc3)n(-c3ccc(Cl)nn3)n2)cc1`, for which the Activity worked out at 86.5%.
With `COc1ccc(NC(=O)CCc2cc(-c3ccc(F)cc3)n(-c3ccc(Cl)nn3)n2)cc1`, the Activity stood at 91.6%.
As to `CCS(=O)(=O)N1CCN(C(=O)CCc2cc(-c3ccc(C)cc3)n(-c3ccc(Cl)nn3)n2)CC1`, the Activity turned out to be 93.6%.
Regarding `O=C(CCc1cc(-c2ccc(C(F)(F)F)cc2)n(-c2ccc(Cl)nn2)n1)Oc1ccc(-n2cccc2)cc1`, the Activity is 90.8%.
Take `Cc1ccc(-c2cc(CCC(=O)N3CCN(CC4CCCO4)CC3)nn2-c2ccc(Cl)nn2)cc1` (stereo unspecified): the Activity is 106%.
As for `COc1ccc(-n2nc(CCC(=O)N3CCN(Cc4ccc(C(C)(C)C)cc4)CC3)cc2-c2ccc(C)cc2)nn1`, the Activity stood at 86.1%.
As for `COc1ccc(-n2nc(CCC(=O)N3CCN(Cc4ccc(C(C)(C)C)cc4)CC3)cc2-c2ccc(C(F)(F)F)cc2)nn1`, the Activity was found to be 56.1%.
As for `CC(C)(C)c1ccc(CN2CCN(C(=O)CCc3cc(-c4ccc(C(F)(F)F)cc4)n(-c4ccc(Cl)nn4)n3)CC2)cc1`, the Activity was 88.9%.
The same measure, in the same setting: for `Cc1ccc(-c2cc(CCC(=O)Oc3ccc(OC(F)(F)F)cc3)nn2-c2ccc(Cl)nn2)cc1` the value was 116%; for `COc1ccc(-n2nc(CCC(=O)N3CCN(Cc4ccc(C(C)(C)C)cc4)CC3)cc2-c2ccc(F)cc2)nn1`, 69.2%; for `CC(C)(C)c1ccc(CN2CCN(C(=O)CCc3cc(-c4ccc(F)cc4)n(-c4ccccc4)n3)CC2)cc1`, 78.5%.
`Cc1ccc(-c2cc(CCC(=O)Oc3ccc(Oc4ccc(C(F)(F)F)cc4)cc3)nn2-c2ccc(Cl)nn2)cc1`: the Activity came to 95%.
The same measure, in the same setting: with `CC(C)(C)c1ccc(CN2CCN(C(=O)CCc3cc(-c4ccc(C(F)(F)F)cc4)n(-c4ccc(Cl)cc4)n3)CC2)cc1` the figure was 138%; with `CC(C)(C)c1ccc(CN2CCN(C(=O)CCc3cc(-c4ccc(C(F)(F)F)cc4)n(-c4ccccc4)n3)CC2)cc1`, 109%.
With `Cc1ccc(-c2cc(CCC(=O)N3CCN(Cc4ccc(C(C)(C)C)cc4)CC3)nn2-c2ccc(Cl)nn2)cc1`, the Activity is 107%.
As to `CC(C)(C)c1ccc(CN2CCN(C(=O)CCc3cc(-c4ccc(F)cc4)n(-c4ccc(Cl)cc4)n3)CC2)cc1`, the Activity was found to be 143%.
For the molecule `O=C(CCc1cc(-c2ccc(F)cc2)n(-c2ccc(Cl)nn2)n1)Oc1ccc(-c2ccsc2)cc1`, the Activity came out at 83.4%.
The same measure, in the same setting: with `Cc1ccc(-c2cc(CCC(=O)N3CCN(Cc4ccc(C(C)(C)C)cc4)CC3)nn2-c2ccc(Cl)cc2)cc1` the figure was 111%.
For `O=C(CCc1cc(-c2ccc(F)cc2)n(-c2ccc(Cl)nn2)n1)N1CCN(C(=O)C2CCCO2)CC1` (stereo unspecified), the Activity was 90.8%.
With `Cc1ccc(-c2cc(CCC(=O)Nc3ccc(N4CCOCC4)nc3)nn2-c2ccc(Cl)nn2)cc1`, the Activity was determined as 90%.
`CC(C)(C)c1ccc(CN2CCN(C(=O)CCc3cc(-c4ccc(F)cc4)n(-c4ccc5ccccc5n4)n3)CC2)cc1`: the Activity worked out at 114%.
Take `NC(=O)C1CCN(C(=O)CCc2cc(-c3ccc(C(F)(F)F)cc3)n(-c3ccc(Cl)nn3)n2)CC1`: the Activity worked out at 103%.
